Experimental data from ChEMBL document CHEMBL1153929, “Exploration and synthesis of curcumin analogues with improved structural stability both in vitro and in vivo as cytotoxic agents” (Bioorg Med Chem, 2009).

Legend:
[1] = Hydrolytic stability assessed as compound degradation at 2 mg in sodium dihydrogen phosphate buffered 0.3% sodium carboxymethylcellulose solution at pH 7.4 after 45 hrs by HPLC; assay type: physicochemical; conditions: read-out: Activity
Summary of the method: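 2 mg of sample was vortexed into 1 ml of 0.3% (w/v) CMCNa solution in phosphate buffer at pH 7.4 and kept in the dark at 37 °C. HPLC peak areas were recorded. Degradation = (area at 0 h − area at end time) / area at 0 h × 100%.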

KB (human) = assay: Cytotoxicity against human KB cells after 72 hrs by MTT assay
[2] = Cytotoxicity against human LS 174T cells after 72 hrs by MTT assay; assay type: functional, cell-based; conditions: LS174T
Summary of the method: (§1)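 Cells were plated at 5000 per well in 1640 medium with 5% heat-inactivated calf serum and penicillin/streptomycin, at 37 °C and 5% CO2. After 24 h, compounds in DMSO were added at final 100, 33.3, 11.1 and 3.7 µg/ml for 72 h. MTT (5 mg/ml in 0.9% NaCl) was then added for 3 h, the formazan dissolved in DMSO, and absorbance read at 570 nm.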

HeLa = assay: Cytotoxicity against human HeLa cells after 72 hrs by MTT assay; assay type: functional, cell-based; summary of the method: as §1
PC-3 = assay: Cytotoxicity against human PC3 cells after 72 hrs by MTT assay; assay type: functional, cell-based; conditions: PC-3, 72 h; summary of the method: as §1
CNE = assay: Cytotoxicity against human CNE cells after 72 hrs by MTT assay; assay type: functional, cell-based; summary of the method: as §1
[3] = AUC (0 to infinity) in healthy Sprague-Dawley rat at 500 mg/kg, po administered as single dose; assay type: ADME, organism-based; set-up: dose 500 mg/kg, route oral, time infinity; conditions: plasma
Summary of the method: (§2)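 Four rats per group, dosed once by oral gavage at 500 mg/kg, suspended with the aid of 1% CMCNa. Blood (0.5 ml) was taken from the orbital venous plexus at 0.083, 0.25, 0.5, 1, 2, 4 and 8 h. Plasma (200 µl) was extracted with ethyl acetate/chloroform and assayed by isocratic HPLC on an ODS2 column. Parameters came from non-compartmental analysis.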

[4] = Chemical stability assessed as compound degradation in 0.1 M phosphate buffer at pH 7.2 within 30 mins; assay type: physicochemical; conditions: read-out: Activity
Liver = assay: Drug level in liver of patient with cancer at 3.6 g/day by HPLC; assay type: ADME, tissue-based; conditions: human, in vivo; read-out: Drug uptake
[5] = AUC (0 to t) in healthy Sprague-Dawley rat at 500 mg/kg, po administered as single dose; assay type: ADME, organism-based; set-up: dose 500 mg/kg, route oral; conditions: plasma; summary of the method: as §2
[6] = Drug level in bile of patient with cancer at 3.6 g/day by HPLC; assay type: ADME, tissue-based; conditions: human, in vivo; read-out: Drug uptake
[7] = Mean residence time (0 to infinity) in healthy Sprague-Dawley rat at 500 mg/kg, po administered as single dose; assay type: ADME, organism-based; set-up: dose 500 mg/kg, route oral; conditions: in vivo; summary of the method: as §2
[8] = Metabolic stability in Sprague-Dawley rat plasma assessed as drug recovery at 3.2 ug/ml by RP-HPLC; assay type: ADME, cell-free; conditions: read-out: Stability
[9] = Plasma concentration in healthy Sprague-Dawley rat at 500 mg/kg, po administered as single dose after 2 hrs; assay type: ADME, organism-based; set-up: dose 500 mg/kg, route oral; conditions: read-out: Drug uptake; summary of the method: as §2
Blood [10] = assay: Drug level in peripheral blood of patient with cancer at 3.6 g/day by HPLC; assay type: ADME, tissue-based; conditions: human, read-out: Drug uptake
Blood [11] = assay: Drug level in portal blood of patient with cancer at 3.6 g/day by HPLC; assay type: ADME, tissue-based; conditions: human, read-out: Drug uptake
[12] = Tmax in healthy Sprague-Dawley rat at 500 mg/kg, po administered as single dose; assay type: ADME, organism-based; set-up: dose 500 mg/kg, route oral; conditions: in vivo; summary of the method: as §2
[13] = Metabolic stability in Sprague-Dawley rat plasma assessed as drug recovery at 0.2 ug/ml by RP-HPLC; assay type: ADME, cell-free; conditions: read-out: Stability
BGC-823 = assay: Cytotoxicity against human BGC823 cells after 72 hrs by MTT assay; assay type: functional, cell-based; conditions: BGC-823, 72 h; summary of the method: as §1
[14] = Half life in healthy Sprague-Dawley rat at 500 mg/kg, po administered as single dose; assay type: ADME, organism-based; set-up: dose 500 mg/kg, route oral; conditions: in vivo; summary of the method: as §2
[15] = Mean residence time (0 to t) in healthy Sprague-Dawley rat at 500 mg/kg, po administered as single dose; assay type: ADME, organism-based; set-up: dose 500 mg/kg, route oral; conditions: in vivo; summary of the method: as §2
[16] = Cmax in healthy Sprague-Dawley rat at 500 mg/kg, po administered as single dose; assay type: ADME, organism-based; set-up: dose 500 mg/kg, route oral; conditions: in vivo; summary of the method: as §2
[17] = Metabolic stability in Sprague-Dawley rat plasma assessed as drug recovery at 0.05 ug/ml by RP-HPLC; assay type: ADME, cell-free; conditions: read-out: Stability
HL-60 (human) = assay: Cytotoxicity against human HL60 cells after 72 hrs by MTT assay; conditions: HL-60, 72 h
[18] = Chemical stability assessed as half life in pH 8 buffer containing 10% cyclodextrins; assay type: physicochemical
[19] = Apparent oral clearance in healthy Sprague-Dawley rat at 500 mg/kg, po administered as single dose; assay type: ADME, organism-based; set-up: dose 500 mg/kg, route oral; conditions: in vivo; summary of the method: as §2
[20] = Metabolic stability in Sprague-Dawley rat plasma assessed as drug recovery at 12.8 ug/ml by RP-HPLC; assay type: ADME, cell-free; conditions: read-out: Stability
[21] = Metabolic stability in Sprague-Dawley rat plasma assessed as drug recovery at 0.8 ug/ml by RP-HPLC; assay type: ADME, cell-free; conditions: read-out: Stability

| degraded at 45 h [1] | AUC(0-inf) [3] | AUC(0-t) [5] | MRT inf [7] | remaining at 3.2 ug/ml [8] | Tmax [12] | remaining at 0.2 ug/ml [13] | half-life [14] | MRT last [15] | Cmax [16] | Structure (SMILES) | IC50 (KB (human)) | IC50 [2] | IC50 (HeLa) | IC50 (PC-3) | IC50 (CNE) | IC50 (BGC-823) | also measured |
| --- | --- | --- | --- | --- | --- | --- | --- | --- | --- | --- | --- | --- | --- | --- | --- | --- | --- |
| 0% |  |  |  |  |  |  |  |  |  | O=C(/C=C/c1cccs1)/C=C/c1cccs1 | 123 µM | 79.5 µM | 6.2 µM | 10.3 µM | 154 µM |  |  |
| 0% |  |  |  |  |  |  |  |  |  | Cc1ccc(C)c(/C=C/C(=O)/C=C/c2cc(C)ccc2C)c1 |  | 103 µM | 6.1 µM | 5.2 µM | 17.7 µM |  |  |
| > 64% | 672 ng·h/mL | 275 ng·h/mL | 22.7 h | 98.7% | 0.5 h | 98.2% | 2.41 h | 3.44 h | 91 ng/mL | COc1cc(/C=C/C(=O)CC(=O)/C=C/c2ccc(O)c(OC)c2)ccc1O [CURCUMIN] | 35.9 µM | 6.4 µM | 17.5 µM | 15 µM | 32.8 µM | 16.7 µM | degraded at 0.5 h [4]: 92%; concentration (Liver): 1300 nM; concentration [6]: 1300 nM; concentration at 2 h [9]: 40 ng/mL; concentration (Blood [10]): 1300 nM; concentration (Blood [11]): 1300 nM; remaining at 0.05 ug/ml [17]: 97.7%; IC50 (HL-60 (human)): 11.6 µM; half-life [18]: 10.5 h |
| 0% | 14900 ng·h/mL | 12100 ng·h/mL | 4.16 h | 97.1% | 0.25 h | 96.5% | 2.92 h | 2.49 h | 4100 ng/mL | O=C(/C=C/c1ccccc1Br)/C=C/c1ccccc1Br |  | 4 µM | 34.2 µM | 15.4 µM |  | 16.1 µM | CL/F [19]: 650 mL/min/kg; remaining at 12.8 ug/ml [20]: 95.2% |
| 0% |  |  |  |  |  |  |  |  |  | O=C1/C(=C/c2ccc(F)cc2)CCC/C1=C\c1ccc(F)cc1 | 150 µM | 7.4 µM |  |  | 77.9 µM | 87.3 µM | IC50 (HL-60 (human)): 58.1 µM |
| 0% |  |  |  |  |  |  |  |  |  | O=C1/C(=C/c2ccccc2F)CCC/C1=C\c1ccccc1F | 74.1 µM |  | 15.5 µM | 45.8 µM | 130 µM |  |  |
| 0% | 4910 ng·h/mL | 2960 ng·h/mL | 8.48 h | 97.6% | 1 h | 96.4% | 5.96 h | 2.96 h | 822 ng/mL | COc1cc(/C=C/C(=O)/C=C/c2ccc(O)c(OC)c2)ccc1O |  | 3.7 µM |  |  | 6.8 µM |  | CL/F [19]: 2090 mL/min/kg; remaining at 0.8 ug/ml [21]: 98.3% |
